Test results taken from ChEMBL document CHEMBL5370575, “Probing the Cytotoxic Signaling Induced by Eupenifeldin in Ovarian Cancer Models” (J Nat Prod, 2023).
Activity calls are given as the source filed them.

Experiments:
OVCAR-3 [1] = experiment: Induction of ferroptosis in human OVCAR-3 cells at 0.001 to 10 uM in presence of ferrostatin-1 by CellTiterGlo assay; format: functional, cell-based; settings: dose 0.001-10 µM
OVCAR-8 [2] = experiment: Cytotoxicity against human OVCAR-8 cells assessed as inhibition of cell growth for 72 hrs by CellTiter-Blue cell viability assay; format: functional, cell-based
How it was run: (§1)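 5000 cells seeded in triplicate, attached overnight, then exposed for 72 h to serial concentrations in DMSO vehicle (0.05%). Viability was read by fluorometric CellTiter-Blue. IC50 in nM comes from dose–response curves relative to DMSO control. Media: OVCAR3 in RPMI1640, OVCAR5/OVCAR8 in DMEM, hFT33 in DMEM-Ham's F12 50/50, all with 10% FBS. Data are mean ± SEM, three biological replicates.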

OVCAR-3 [3] = experiment: Cytotoxicity against human OVCAR-3 cells assessed as inhibition of cell growth for 72 hrs by CellTiter-Blue cell viability assay; format: functional, cell-based; settings: OVCAR-3, 72 h; how it was run: as §1
OVCAR-5 [4] = experiment: Cytotoxicity against human OVCAR-5 cells assessed as inhibition of cell growth for 72 hrs by CellTiter-Blue cell viability assay; format: functional, cell-based; settings: OVCAR-5, 72 h; how it was run: as §1
[5] = Cytotoxicity against human FT33 cells assessed as inhibition of cell growth for 72 hrs by CellTiter-Blue cell viability assay; format: toxicity, cell-based; how it was run: as §1
OVCAR-8 [6] = experiment: Cytotoxicity against human OVCAR-8 cells assessed as reduction in colony formation at 10 nM incubated for 8 hrs measured after 15 days by crystal violet staining based analysis; format: functional, cell-based; settings: time 368.0 hrs
How it was run: (§2)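 Seeded at 200 cells per dish, attached overnight, exposed 8 h to 10 nM (DMSO vehicle 0.1%), then grown 15 days in untreated growth medium. Colonies fixed with 4% paraformaldehyde, stained with 0.05% crystal violet, counted and normalised to vehicle. Mean ± SEM, three biological replicates, one-way ANOVA with Dunnett's test.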

OVCAR-5 [7] = experiment: Inhibition of cell migration in human OVCAR-5 cells assessed as decrease in wound closure at 10 to 25 nM incubated for 48 hrs by wound healing assay; format: functional, cell-based; settings: dose 10-25 nM
How it was run: (§3)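 Confluent monolayers scratched once, washed with PBS, then treated with 10 or 25 nM (paclitaxel 10 nM control) for 48 h. Scratch area imaged at 4× at 0 and 48 h, measured and normalised to vehicle. One-way ANOVA with Dunnett's test.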

OVCAR-8 [8] = experiment: Inhibition of cell migration in human OVCAR-8 cells assessed as decrease in wound closure at 10 to 25 nM incubated for 48 hrs by wound healing assay; format: functional, cell-based; settings: dose 10-25 nM; how it was run: as §3
OVCAR-3 [9] = experiment: Cytotoxicity against human OVCAR-3 cells assessed as reduction in colony formation at 10 nM incubated for 8 hrs measured after 15 days by crystal violet staining based analysis; format: functional, cell-based; settings: time 368.0 hrs; how it was run: as §2
OVCAR-5 [10] = experiment: Cytotoxicity against human OVCAR-5 cells assessed as reduction in colony formation at 10 nM incubated for 8 hrs measured after 15 days by crystal violet staining based analysis; format: functional, cell-based; settings: time 368.0 hrs; how it was run: as §2
OVCAR-3 [11] = experiment: Antitumor activity against human OVCAR-3 cells xenografted in immunodeficient NCr nu/nu mouse assessed as reduction in cell survival at 0.5 mg/kg, ip administrated once per day for 4 days measured on day 7 by MTT assay; format: functional, organism-based; settings: time 7.0 day
How it was run: (§4)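 Female immunodeficient NCr nu/nu mice (6–8 weeks) carried intraperitoneal polyvinylidene fluoride hollow fibres holding OVCAR3 and OVCAR8 cells (day 0). Dosed ip once daily on days 3–6 in 2% DMSO/48% PEG300/50% H₂O diluted with H₂O. Fibres retrieved on day 7; cell viability by modified MTT assay. One-way ANOVA with Dunnett's test vs vehicle.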

OVCAR-8 [12] = experiment: Antitumor activity against human OVCAR-8 cells xenografted in immunodeficient NCr nu/nu mouse assessed as reduction in cell survival at 0.5 mg/kg, ip administrated once per day for 4 days measured on day 7 by MTT assay; format: functional, organism-based; settings: time 7.0 day; how it was run: as §4
[13] = Toxicity in immunodeficient NCr nu/nu mouse xenografted with human OVCAR-8 cells assessed as change in body weight at 0.5 mg/kg, ip administrated once per day for 4 days measured measured on day 7 relative to control; format: organism-based; settings: in vivo, 168 h, time 7 day
How it was run: (§5)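 Female immunodeficient NCr nu/nu mice, 6–8 weeks old, carried cells sealed in polyvinylidene fluoride hollow fibers implanted intraperitoneally on day 0. Dosing was i.p. once daily on days 3–6 in 2% DMSO:48% PEG300:50% H2O, diluted with H2O. Body weight was followed over the study, and fibers were retrieved on day 7.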

OVCAR-3 [14] = experiment: Induction of apoptosis in human OVCAR-3 cells assessed as increase in apoptotic cells at 25 nM incubated for 48 hrs by Annexin V-FITC/propidium iodide staining based analysis; format: functional, cell-based
How it was run: (§6)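 OVCAR5/OVCAR8 seeded at 175 000 and OVCAR3 at 190 000 cells per 60 mm dish, attached overnight, treated 48 h (10, 25 or 50 nM). Media and cells collected, PBS-washed, stained with annexin V-FITC/propidium iodide and read on a cell counter with gating per kit. Three biological replicates, mean ± SEM, Dunnett's test.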

OVCAR-8 [15] = experiment: Induction of apoptosis in human OVCAR-8 cells assessed as increase in apoptotic cells at 25 nM incubated for 48 hrs by Annexin V-FITC/propidium iodide staining based analysis; format: functional, cell-based; how it was run: as §6
OVCAR-5 [16] = experiment: Induction of apoptosis in human OVCAR-5 cells at 25 nM incubated for 48 hrs by Annexin V-FITC/propidium iodide staining based analysis; format: functional, cell-based; how it was run: as §6
OVCAR-3 [17] = experiment: Anti-ferroptotic activity against human OVCAR-3 cells assessed as decrease in lipid peroxidation at 50 nM incubated for 24 hrs by C11-BODIPY staining based flow cytometric analysis; format: functional, cell-based
How it was run: (§7)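 Cells treated 24 h with 50 nM, with or without 2 μM ferrostatin-1; lipid peroxidation read as C11-BODIPY fluorescence in the green channel by flow cytometry.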

OVCAR-3 [18] = experiment: Anti-ferroptotic activity against human OVCAR-3 cells assessed as decrease in lipid peroxidation at 50 nM incubated for 24 hrs in presence of ferrostatin-1 by C11-BODIPY staining based flow cytometric analysis; format: functional, cell-based; how it was run: as §7
HeLa [19] = experiment: Induction of autophagy in human HeLa cells harboring eGFP-LC3 assessed as increase in LC3 puncta accumulation at 250 nM incubated for 4 hrs by Hoechst 33342 and DAPI staining based analysis; format: functional, cell-based
How it was run: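 HeLa stably expressing eGFP-LC3, 384-well plates, treated 4 h with serial dilutions starting at 250 nM, fixed in 4% formaldehyde, nuclei counterstained, imaged at 10× (FITC); LC3 puncta quantified by image analysis, normalised to DMSO, dose–response fitted.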

HeLa [20] = experiment: Induction of autophagic flux in human HeLa cells harbouring mCherry-eGFP-LC3 assessed as increase in number of autolysosomes at 10 nM incubated for 24 hrs by Hoechst 33342 and DAPI staining based analysis; format: functional, cell-based
How it was run: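 HeLa stably expressing mCherry-eGFP-LC3, 384-well plates, treated 24 h, fixed 12 min in 4% formaldehyde, nuclei stained, imaged at 10× under FITC and Texas Red filters; autolysosomes/autophagosomes quantified by high-content analysis and normalised to DMSO; chloroquine as control. Three biological replicates in duplicate.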

OVCAR-3 [21] = experiment: Induction of autophagy in human OVCAR-3 cells assessed as reduction in cell viability at 25 nM incubated for 72 hrs in presence of bafilomycin by CellTiter-Blue Cell Viability assay; format: functional, cell-based
How it was run: (§8)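 5000 cells/well attached overnight, then treated 72 h with 25 nM alone or with bafilomycin A1 (5 nM; OVCAR8 also at 1 nM); bafilomycin alone as control. Viability by CellTiter-Blue fluorescence, normalised to vehicle. One-way ANOVA with Tukey's test.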

OVCAR-5 [22] = experiment: Induction of autophagy in human OVCAR-5 cells assessed as reduction in cell viability at 25 nM incubated for 72 hrs in presence of bafilomycin by CellTiter-Blue Cell Viability assay; format: functional, cell-based; how it was run: as §8
OVCAR-8 [23] = experiment: Induction of autophagy in human OVCAR-8 cells assessed as reduction in cell viability at 25 nM incubated for 72 hrs in the presence of 1 nM bafilomycin by CellTiter-Blue Cell Viability assay; format: functional, cell-based; how it was run: as §8
OVCAR-3 [24] = experiment: Induction of apoptosis in human OVCAR-3 cells assessed as increase in necrotic cells at 25 nM incubated for 48 hrs by Annexin V-FITC/propidium iodide staining based analysis; format: functional, cell-based; how it was run: as §6
OVCAR-8 [25] = experiment: Induction of apoptosis in human OVCAR-8 cells assessed as increase in necrotic cells at 25 nM incubated for 48 hrs by Annexin V-FITC/propidium iodide staining based analysis; format: functional, cell-based; how it was run: as §6
[26] = Toxicity in immunodeficient NCr nu/nu mouse xenografted with human OVCAR-3 cells assessed as change in body weight at 0.5 mg/kg, ip administrated once per day for 4 days measured measured on day 7 relative to control; format: organism-based; settings: in vivo, 168 h, time 7 day; how it was run: as §5
OVCAR-3 [27] = experiment: Induction of ferroptosis in human OVCAR-3 cells at 0.1 to 10 uM in the presence of ferrostatin-1 by CellTiterGlo assay; format: functional, cell-based; settings: dose 0.1-10 µM
How it was run: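 OVCAR3 in 384-well plates (1000 cells/well), given 100 nM to 10 μM together with 2 μM ferrostatin-1, in triplicate; viability measured by CellTiter-Glo.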

OVCAR-3 [28] = experiment: Induction of apoptosis in human OVCAR-3 cells assessed as increase in caspase-3/7 activity at 50 nM incubated for 48 hrs by fluorescent reporter assay
OVCAR-8 [29] = experiment: Induction of apoptosis in human OVCAR-8 cells assessed as increase in caspase-3/7 activity at 50 nM incubated for 48 hrs by fluorescent reporter assay
OVCAR-5 [30] = experiment: Induction of apoptosis in human OVCAR-5 cells assessed as increase in caspase-3/7 activity at 50 nM incubated for 48 hrs by fluorescent reporter assay
OVCAR-3 [31] = experiment: Induction of apoptosis in human OVCAR-3 cells assessed as increase in cleaved PARP expression level at >=10 nM incubated for 72 hrs by Western blotting analysis
OVCAR-3 [32] = experiment: Induction of apoptosis in human OVCAR-3 cells assessed as decrease in caspase-3/7 activity at 50 nM incubated for 48 hrs in presence of by ZVAD-FMK fluorescent reporter assay
OVCAR-8 [33] = experiment: Induction of apoptosis in human OVCAR-8 cells assessed as decrease in caspase-3/7 activity at 50 nM incubated for 48 hrs in presence of by ZVAD-FMK fluorescent reporter assay
OVCAR-5 [34] = experiment: Induction of apoptosis in human OVCAR-5 cells assessed as decrease in caspase-3/7 activity at 50 nM incubated for 48 hrs in presence of by ZVAD-FMK fluorescent reporter assay
OVCAR-3 (Homo sapiens) [35] = experiment: Anti-ferroptotic activity against human OVCAR-3 cells assessed as decrease in lipid peroxidation at 50 nM incubated for 24 hrs by C11-BODIPY staining based flow cytometric analysis
OVCAR-3 (Homo sapiens) [36] = experiment: Anti-ferroptotic activity against human OVCAR-3 cells assessed as decrease in lipid peroxidation at 50 nM incubated for 24 hrs in presence of ferrostatin-1 by C11-BODIPY staining based flow cytometric analysis

COC(=O)c1ccc([C@H]2c3[nH]c4ccccc4c3C[C@H](C(=O)OC)N2C(=O)CCl)cc1
inactive: Activity (OVCAR-3 [1])

CO/C1=C\C(C)=C\[C@@H](C)[C@@H](O)[C@@H](C)C/C(C)=C/C=C/[C@H](OC)[C@@H]([C@@H](C)[C@@H](O)[C@H](C)[C@@]2(O)C[C@@H](O)[C@H](C)[C@@H](C(C)C)O2)OC1=O
active: Activity (OVCAR-8 [2])

Cc1cc(=O)c(O)cc2c1C[C@H]1CC(C)(C)/C=C/C[C@]3(C)Oc4cc(O)c(=O)cc(C)c4C[C@H]3C[C@H](O)[C@@]1(C)O2
> 12%: Activity [13]
active: Activity (OVCAR-8 [6]) | inhibition (OVCAR-5 [7]) | inhibition (OVCAR-8 [8]) | Activity (OVCAR-3 [9]) | Activity (OVCAR-5 [10]) | Activity (OVCAR-3 [11]) | Activity (OVCAR-3 [14]) | Activity (OVCAR-8 [15]) | Activity (OVCAR-3 [17]) | Activity (OVCAR-3 [18]) | Activity (HeLa [19]) | Activity (HeLa [20]) | Activity (OVCAR-3 [24]) | Activity (OVCAR-8 [25]) | Activity (OVCAR-3 [27]) | Activity (OVCAR-3 [28]) | Activity (OVCAR-8 [29]) | Activity (OVCAR-5 [30]) | Activity (OVCAR-3 [31]) | Activity (OVCAR-3 [32]) | Activity (OVCAR-8 [33]) | Activity (OVCAR-5 [34]) | Activity (OVCAR-3 (Homo sapiens) [35]) | Activity (OVCAR-3 (Homo sapiens) [36])
0.012 µM: IC50 (OVCAR-8 [2]; OVCAR-8, 72 h)
0.0097 µM: IC50 (OVCAR-3 [3])
0.17 µM: IC50 at 72 h [5]
0.011 µM: IC50 (OVCAR-5 [4])
inactive: Activity (OVCAR-8 [12]) | Activity (OVCAR-5 [16]) | Activity (OVCAR-3 [21]) | Activity (OVCAR-5 [22]) | Activity (OVCAR-8 [23])
<= 12%: Activity [26]
